According to article PMC4445880 (ACS chemical biology, 2013):
Several values for one entry are separate records, joined by “and”; a condition that tells them apart may be missing. Identical values can stand only once.

How the values were obtained:
DAPK3 = DAPK3 (Homo sapiens, UniProt O43293); experiment: KINOMEscan active-site dependent competition binding assay; conditions: DAPK3 (ZIPK); from Kd values
DAPK1 = DAPK1 (Homo sapiens, UniProt P53355); experiment: as above; conditions: from Kd values
aortic SM cells = experiment: RLC20 phosphorylation in aortic smooth muscle cells, basal and S1P stimulated; format: cell-based, human; conditions: 50 µM, 30 min; for relative percent RLC20 phosphorylation, S1P stimulated state: S1P 0.25 µM
How it was run: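 A mouse aortic smooth muscle cell line was grown in AmnioMax with 10% FBS at 37 °C and 5% CO₂, then serum-starved for 16 h. Subconfluent cells were given S1P (0.25 µM, 5 min) or left basal. They were then treated with test compound (50 µM) or 0.1% DMSO for 30 min. Cells were lysed in 1% SDS, 300 mM NaCl and 50 mM Tris-HCl pH 7.5. Phospho-RLC20 was measured by Western blot and densitometry.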

[1] = test system: rat caudal arterial smooth muscle strips; experiment: Calyculin A induced contraction of rat caudal arterial smooth muscle strips; conditions: 100 µM, calyculin A 0.5 mM; for maximum contractile force: 3 h
How it was run: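 Intact rat caudal arterial smooth muscle strips were contracted with calyculin A (0.5 mM, 3 h). This was done in the presence of vehicle (DMSO) or test compound at 100 µM. Maximal force was expressed as percent of an initial reference KCl contraction. Time to reach 50% of maximal contraction after calyculin A was also calculated.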

GFP-ZIPK = GFP-ZIPK (Homo sapiens, UniProt O43293); experiment: FLECS elution from γ-linked ATP Sepharose; format: binding; conditions: for elution of GFP-ZIPK from ATP Sepharose: titration 0.1−300 µM
How it was run: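 Full-length ZIPK with N-terminal GFP was expressed in HEK293 cells. Crude lysate was bound to γ-linked ATP Sepharose for 0.5 h at 4 °C (pH 7.5, 60 mM MgCl₂), washed with high- then low-salt buffer, and split into 96-well filter plates. Test compound was added for 10 min at RT, as a 900 µM solution (screen) or 0.1−300 µM (titration), in 10% DMSO. Filtrate fluorescence was read at 485/535 nm. Controls were ATP 2−200 mM (positive) and 10% DMSO (negative). Hits were wells with >5000 counts (2.5 × background), checked by Western blot.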

[2] = test system: rat caudal arterial smooth muscle; experiment: RLC20 phosphorylation in rat caudal arterial smooth muscle; conditions: 100 µM; 30 min CLa exposure
CaMK2 = experiment: 33P-ATP filter-binding kinase assay; format: biochemical, human; conditions: read-out: % activity against kinase, kinome profile
How it was run: (§1)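 Kinome panel of 124 purified protein kinases run by an outside profiling centre using a ³³P-ATP filter-binding assay. Test compound was tested at 10 µM. Read-out is residual % enzyme activity.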

IRAK4 = molecular target: T1, IRAK4 (Homo sapiens, UniProt Q9NWZ3); experiment: 33P-ATP filter-binding kinase assay; format: biochemical
T1 sequence (Q9NWZ3 1-460): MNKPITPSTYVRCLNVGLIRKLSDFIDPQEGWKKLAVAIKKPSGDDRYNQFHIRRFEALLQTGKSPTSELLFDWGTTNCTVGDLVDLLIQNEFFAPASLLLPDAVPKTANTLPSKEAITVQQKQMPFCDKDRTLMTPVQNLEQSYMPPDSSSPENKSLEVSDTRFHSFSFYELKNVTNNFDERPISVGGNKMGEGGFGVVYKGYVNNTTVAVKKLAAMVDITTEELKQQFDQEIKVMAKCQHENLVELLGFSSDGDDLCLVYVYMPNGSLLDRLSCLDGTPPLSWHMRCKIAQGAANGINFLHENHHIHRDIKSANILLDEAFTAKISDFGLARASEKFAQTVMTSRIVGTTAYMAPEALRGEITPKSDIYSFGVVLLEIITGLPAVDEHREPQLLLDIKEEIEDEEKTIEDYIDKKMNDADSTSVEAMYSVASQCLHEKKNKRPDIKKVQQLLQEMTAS

CK1α = CK1α (Homo sapiens, UniProt P48729); experiment: 33P-ATP filter-binding kinase assay; format: biochemical; conditions: read-out: % activity against kinase, kinome profile
How it was run: as §1

ROCK2 = ROCK2 (Rattus norvegicus, UniProt Q62868); experiment: 33P-ATP filter-binding kinase assay; format: biochemical, human
[3] = test system: rabbit ileum smooth muscle; experiment: Ca2+-independent force development in rabbit ileum after MC-LR; conditions: pCa 9.0; MC-LR 10 µM
PKN2 = PKN2 (Homo sapiens, UniProt Q16513); experiment: 33P-ATP filter-binding kinase assay; format: biochemical; conditions: read-out: % activity against kinase, kinome profile
How it was run: as §1

smMLCK = smMLCK (Homo sapiens, UniProt Q15746); experiment: 33P-ATP filter-binding kinase assay; format: biochemical
rabbit ileum = experiment: RLC20 and MYPT1 phosphorylation in Ca2+-sensitized rabbit ileum; conditions: HS38 50 µM
[4] = test system: human coronary artery smooth muscle cells (CA-VSMC); experiment: Phosphorylation in human coronary artery smooth muscle cells; format: cell-based; conditions: HS38 10 µM, 40 min
PIM2 = PIM2 (Homo sapiens, UniProt Q9P1W9); experiment: 33P-ATP filter-binding kinase assay; format: biochemical
PIM1 = PIM1 (Homo sapiens, UniProt P11309); experiment: 33P-ATP filter-binding kinase assay; format: biochemical
PKA = PKA (Homo sapiens, UniProt P17612); experiment: 33P-ATP filter-binding kinase assay; format: biochemical; conditions: read-out: % activity against kinase, kinome profile
How it was run: as §1

GFP-ZIPK, sequence (O43293 whole entry): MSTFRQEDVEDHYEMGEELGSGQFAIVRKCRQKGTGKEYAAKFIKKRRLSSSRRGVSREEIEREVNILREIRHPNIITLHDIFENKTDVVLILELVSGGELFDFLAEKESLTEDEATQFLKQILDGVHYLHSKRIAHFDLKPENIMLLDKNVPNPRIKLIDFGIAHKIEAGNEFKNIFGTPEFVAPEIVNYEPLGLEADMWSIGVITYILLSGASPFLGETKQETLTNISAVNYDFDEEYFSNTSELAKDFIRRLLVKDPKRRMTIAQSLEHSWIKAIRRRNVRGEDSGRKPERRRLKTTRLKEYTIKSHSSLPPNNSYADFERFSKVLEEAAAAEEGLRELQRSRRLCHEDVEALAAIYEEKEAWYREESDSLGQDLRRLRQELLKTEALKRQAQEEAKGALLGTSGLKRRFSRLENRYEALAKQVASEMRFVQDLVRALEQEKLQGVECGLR
ROCK2, sequence (Q62868 2-543 limits assumed): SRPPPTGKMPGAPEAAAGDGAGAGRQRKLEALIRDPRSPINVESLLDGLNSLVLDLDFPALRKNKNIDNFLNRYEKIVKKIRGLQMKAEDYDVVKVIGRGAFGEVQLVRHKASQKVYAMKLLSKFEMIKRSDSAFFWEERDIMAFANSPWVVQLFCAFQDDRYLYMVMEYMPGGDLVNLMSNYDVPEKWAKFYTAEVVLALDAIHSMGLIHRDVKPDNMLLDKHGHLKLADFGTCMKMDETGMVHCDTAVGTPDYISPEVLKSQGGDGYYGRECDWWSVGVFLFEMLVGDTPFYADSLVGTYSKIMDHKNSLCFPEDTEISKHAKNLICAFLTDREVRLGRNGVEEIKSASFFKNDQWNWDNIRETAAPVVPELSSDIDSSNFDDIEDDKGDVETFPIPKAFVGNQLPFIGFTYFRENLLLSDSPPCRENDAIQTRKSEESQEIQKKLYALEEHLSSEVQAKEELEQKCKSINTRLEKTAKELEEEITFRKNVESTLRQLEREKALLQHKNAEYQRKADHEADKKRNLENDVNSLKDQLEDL
DAPK3, sequence (O43293 whole entry): as the sequence (O43293 whole entry) above
DAPK1, sequence (P53355 whole entry): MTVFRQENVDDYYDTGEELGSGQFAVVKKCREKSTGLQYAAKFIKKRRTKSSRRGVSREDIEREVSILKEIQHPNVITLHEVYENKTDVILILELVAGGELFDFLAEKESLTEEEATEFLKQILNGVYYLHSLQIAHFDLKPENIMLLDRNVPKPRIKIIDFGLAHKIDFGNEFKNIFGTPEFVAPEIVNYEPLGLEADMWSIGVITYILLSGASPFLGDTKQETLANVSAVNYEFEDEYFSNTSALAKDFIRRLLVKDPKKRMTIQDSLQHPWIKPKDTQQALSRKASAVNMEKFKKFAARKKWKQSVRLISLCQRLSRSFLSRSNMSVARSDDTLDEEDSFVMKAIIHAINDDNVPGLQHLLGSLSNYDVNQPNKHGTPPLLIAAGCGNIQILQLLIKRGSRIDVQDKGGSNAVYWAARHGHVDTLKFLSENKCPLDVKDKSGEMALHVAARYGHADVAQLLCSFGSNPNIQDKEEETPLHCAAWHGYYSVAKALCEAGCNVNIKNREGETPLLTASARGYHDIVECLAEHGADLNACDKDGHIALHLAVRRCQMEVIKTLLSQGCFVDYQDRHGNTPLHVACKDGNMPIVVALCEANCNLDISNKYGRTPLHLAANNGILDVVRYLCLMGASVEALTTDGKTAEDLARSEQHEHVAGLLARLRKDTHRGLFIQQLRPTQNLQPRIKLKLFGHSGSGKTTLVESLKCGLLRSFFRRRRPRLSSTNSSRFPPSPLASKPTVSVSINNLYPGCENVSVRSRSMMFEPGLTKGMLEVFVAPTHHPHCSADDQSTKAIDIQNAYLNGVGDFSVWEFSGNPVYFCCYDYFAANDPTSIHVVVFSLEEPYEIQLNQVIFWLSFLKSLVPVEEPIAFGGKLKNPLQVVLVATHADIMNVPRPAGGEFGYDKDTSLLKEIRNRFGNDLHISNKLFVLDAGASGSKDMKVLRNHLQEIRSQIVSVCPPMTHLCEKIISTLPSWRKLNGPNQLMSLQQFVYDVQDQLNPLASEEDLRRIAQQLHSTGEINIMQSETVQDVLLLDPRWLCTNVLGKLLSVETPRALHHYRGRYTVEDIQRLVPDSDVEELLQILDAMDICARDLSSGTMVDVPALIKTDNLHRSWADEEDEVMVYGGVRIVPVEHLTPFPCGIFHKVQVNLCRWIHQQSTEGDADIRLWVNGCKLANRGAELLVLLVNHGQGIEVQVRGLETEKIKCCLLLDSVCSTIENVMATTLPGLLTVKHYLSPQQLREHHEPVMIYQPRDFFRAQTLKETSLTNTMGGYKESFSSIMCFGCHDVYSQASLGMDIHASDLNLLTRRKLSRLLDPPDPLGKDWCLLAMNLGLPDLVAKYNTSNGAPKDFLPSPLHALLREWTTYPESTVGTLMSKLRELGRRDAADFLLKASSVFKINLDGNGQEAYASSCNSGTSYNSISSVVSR
PKN2, sequence (Q16513 whole entry): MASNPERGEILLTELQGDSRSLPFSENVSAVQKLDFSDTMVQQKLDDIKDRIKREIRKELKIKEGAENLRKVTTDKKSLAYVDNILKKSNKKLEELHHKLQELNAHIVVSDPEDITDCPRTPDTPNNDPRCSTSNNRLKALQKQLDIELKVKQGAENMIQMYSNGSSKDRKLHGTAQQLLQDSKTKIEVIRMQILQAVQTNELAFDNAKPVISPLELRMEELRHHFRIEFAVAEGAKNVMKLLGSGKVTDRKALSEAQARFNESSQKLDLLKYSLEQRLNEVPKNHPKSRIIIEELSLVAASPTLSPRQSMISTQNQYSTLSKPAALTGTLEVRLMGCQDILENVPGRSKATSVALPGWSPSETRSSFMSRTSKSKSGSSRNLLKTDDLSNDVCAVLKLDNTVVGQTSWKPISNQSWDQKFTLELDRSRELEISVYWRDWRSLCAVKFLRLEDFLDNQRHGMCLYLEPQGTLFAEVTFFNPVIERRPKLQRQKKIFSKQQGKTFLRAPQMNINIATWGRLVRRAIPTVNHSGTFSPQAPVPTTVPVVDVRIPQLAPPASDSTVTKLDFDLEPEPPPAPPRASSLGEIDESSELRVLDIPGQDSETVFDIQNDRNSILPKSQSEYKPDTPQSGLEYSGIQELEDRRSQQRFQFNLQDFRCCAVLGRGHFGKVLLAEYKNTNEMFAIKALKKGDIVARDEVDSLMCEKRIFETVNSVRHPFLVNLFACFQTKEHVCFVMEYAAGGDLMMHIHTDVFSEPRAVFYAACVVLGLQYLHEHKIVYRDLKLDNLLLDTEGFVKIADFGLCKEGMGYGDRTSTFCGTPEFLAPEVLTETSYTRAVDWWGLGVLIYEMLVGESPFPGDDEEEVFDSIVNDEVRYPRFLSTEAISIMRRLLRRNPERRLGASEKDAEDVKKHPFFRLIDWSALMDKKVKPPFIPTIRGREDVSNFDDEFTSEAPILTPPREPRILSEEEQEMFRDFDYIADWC
PIM2, sequence (Q9P1W9 whole entry): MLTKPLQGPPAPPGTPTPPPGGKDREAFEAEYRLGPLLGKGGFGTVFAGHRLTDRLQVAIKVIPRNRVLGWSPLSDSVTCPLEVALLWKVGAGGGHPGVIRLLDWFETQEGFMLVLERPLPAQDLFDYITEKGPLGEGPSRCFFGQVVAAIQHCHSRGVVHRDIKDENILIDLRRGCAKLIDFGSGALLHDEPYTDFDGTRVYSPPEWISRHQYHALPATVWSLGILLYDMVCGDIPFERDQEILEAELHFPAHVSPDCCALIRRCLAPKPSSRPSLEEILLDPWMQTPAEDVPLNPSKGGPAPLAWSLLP
smMLCK, sequence (Q15746 1464-1719 limits assumed): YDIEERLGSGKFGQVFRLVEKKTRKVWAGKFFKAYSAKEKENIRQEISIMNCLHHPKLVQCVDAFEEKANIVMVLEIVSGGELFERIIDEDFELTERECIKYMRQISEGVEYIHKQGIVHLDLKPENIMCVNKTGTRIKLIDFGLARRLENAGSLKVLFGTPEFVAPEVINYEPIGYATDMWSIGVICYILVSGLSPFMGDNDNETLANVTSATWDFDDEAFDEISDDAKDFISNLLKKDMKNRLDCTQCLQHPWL
CK1α, sequence (P48729 whole entry): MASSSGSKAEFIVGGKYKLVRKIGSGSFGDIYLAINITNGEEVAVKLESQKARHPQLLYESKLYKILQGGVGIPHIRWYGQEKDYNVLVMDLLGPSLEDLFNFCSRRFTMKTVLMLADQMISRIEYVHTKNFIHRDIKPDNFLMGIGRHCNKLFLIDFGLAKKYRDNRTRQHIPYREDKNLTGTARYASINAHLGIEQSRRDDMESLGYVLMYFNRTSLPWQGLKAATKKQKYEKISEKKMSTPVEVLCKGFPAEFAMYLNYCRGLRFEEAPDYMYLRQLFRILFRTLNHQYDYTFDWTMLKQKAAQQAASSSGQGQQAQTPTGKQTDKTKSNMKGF
PIM1, sequence (P11309 whole entry): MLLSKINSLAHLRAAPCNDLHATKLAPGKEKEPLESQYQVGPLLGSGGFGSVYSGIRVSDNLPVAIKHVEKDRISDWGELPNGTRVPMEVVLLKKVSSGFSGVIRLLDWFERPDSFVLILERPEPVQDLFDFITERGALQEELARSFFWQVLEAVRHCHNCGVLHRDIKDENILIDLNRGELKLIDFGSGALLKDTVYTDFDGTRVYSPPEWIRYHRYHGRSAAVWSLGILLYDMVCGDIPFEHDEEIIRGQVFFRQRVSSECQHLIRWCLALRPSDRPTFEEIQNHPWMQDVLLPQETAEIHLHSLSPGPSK

O=c1[nH]c(SCCO)nc2c1cnn2-c1cccc(Cl)c1 [HS43, 1-(3-Chlorophenyl)-6-((2-hydroxyethyl)thio)-1,5-dihydro-4H-pyrazolo[3,4-d]pyrimidin-4-one]
fold less potent than HS38 / lower affinity (DAPK3): 5 fold and ~ 5 fold
fold less potent than HS38 (DAPK1): ~ 5 fold
relative percent RLC20 phosphorylation, basal (unstimulated) state (aortic SM cells): did not significantly affect
relative percent RLC20 phosphorylation, S1P stimulated state (aortic SM cells): did not significantly affect
time required to reach 50% of maximal contraction (t1/2 max) [1]: did not significantly affect
maximum contractile force [1]: did not significantly affect
elution of GFP-ZIPK from ATP Sepharose (GFP-ZIPK): eluted far less GFP-ZIPK
RLC20 phosphorylation [2]: did not affect

O=S(=O)(c1cccc2c(I)cccc12)N1CCCNCC1 [ML-7, reference compound]
elution of GFP-ZIPK from ATP Sepharose (GFP-ZIPK): failed to elute GFP-ZIPK

CC(Sc1nc2c(cnn2-c2cccc(Cl)c2)c(=O)[nH]1)C(N)=O (stereo not shown) [HS38, 2-((1-(3-chlorophenyl)-4-oxo-4,5-dihydro-1H-pyrazolo[3,4-d]pyrimidin-6-yl)thio)propanamide]
inhibition (CaMK2): < 10%
fold less potent than against DAPK1 and PIM3 (IRAK4): ~ 10 fold
inhibition (CK1α): < 10%
IC50 (ROCK2): > 200 µM
activity against ROCK2 (ROCK2; ROCK2, duplicate validation): completely inactive
inhibition (ROCK2; read-out: % activity against kinase, ROCK2, kinome profile): < 10%
lag time to the onset of force [3]: increased
rate of force development (t1/2) [3]: increased
inhibition (PKN2): < 10%
fold less potent than against DAPK1 and PIM3 (smMLCK): ~ 100 fold
MYPT1 Thr696 phosphorylation level (rabbit ileum): significantly reduced
RLC20 phosphorylation level (rabbit ileum): significantly reduced
relative percent RLC20 phosphorylation, basal (unstimulated) state (aortic SM cells): significantly decreased
relative percent RLC20 phosphorylation, S1P stimulated state (aortic SM cells): significantly decreased
phosphorylation state of Par-4 [4]: not significantly affected
phosphorylation state of T855 of MYPT1 [4]: not significantly affected
decrease in RLC20 phosphorylation ([4]; serum-free and 5% FBS conditions): 21−23%
time required to reach 50% of maximal contraction (t1/2 max) [1]: more than doubled
maximum contractile force [1]: without significantly affecting
increase in fluorescence above background (GFP-ZIPK; FLECS screen, elution of GFP-ZIPK, drug candidate 900 µM solution): > 4 fold
elution of GFP-ZIPK from ATP Sepharose (GFP-ZIPK): produced a sigmoidal curve
RLC20 phosphorylation [2]: significant reduction
fold less potent than against DAPK1 and PIM3 (PIM2): ~ 100 fold
fold less potent than against DAPK1 and PIM3 (PIM1): ~ 10 fold
inhibition (PKA): < 10%
